Assay results reported in ChEMBL document CHEMBL5038571, “Design and Synthesis of EZH2-Based PROTACs to Degrade the PRC2 Complex for Targeting the Noncatalytic Activity of EZH2” (J Med Chem, 2021).
One block for each compound: values may come before it. Active and inactive are the calls of the source. No cut-off for these calls is given here.

Columns and labels:
[1] = target: T1, Protein cereblon/Histone-lysine N-methyltransferase EZH2 (Homo sapiens) (UniProt Q15910+Q96SW2); test: PROTAC activity at CRBN E3 ligase/EZH2 in PRC2 complex in human WSUDLCL2 cells assessed as reduction in H3K27me3 level at 1 uM incubated for 48 hrs by Western blot analysis; format: cell-based
Summary of the method: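 WSU-DLCL-2 cells treated 48 h (1 μM for the single-concentration screen), lysed; SDS-PAGE, nitrocellulose transfer, 5% milk block, primary antibody 4 °C overnight, chemiluminescence. Bands quantified by densitometry, normalized to GAPDH, expressed relative to DMSO-treated cells; mean ± SD of three independent experiments, t-test.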

[2] = target: T1, Protein cereblon/Histone-lysine N-methyltransferase EZH2 (Homo sapiens); test: PROTAC activity at CRBN E3 ligase/EZH2 in PRC2 complex in human WSUDLCL2 cells assessed as induction of SUZ12 degradation at up to 10 uM incubated for 72 hrs by Western blot analysis; format: cell-based; conditions: dose microM <=10, time 72.0 hrs
[3] = target: T1, Protein cereblon/Histone-lysine N-methyltransferase EZH2 (Homo sapiens); test: PROTAC activity at CRBN E3 ligase/EZH2 in PRC2 complex in human WSUDLCL2 cells assessed as induction of EED degradation at up to 10 uM incubated for 72 hrs by Western blot analysis; format: cell-based; conditions: dose microM <=10, time 72.0 hrs
[4] = target: T1, Protein cereblon/Histone-lysine N-methyltransferase EZH2 (Homo sapiens); test: PROTAC activity at CRBN E3 ligase/EZH2 in PRC2 complex in human WSUDLCL2 cells assessed as induction of EZH2 degradation incubated for 72 hrs by Western blot analysis; format: cell-based; conditions: dose 0-10 µM
[5] = target: T1, Protein cereblon/Histone-lysine N-methyltransferase EZH2 (Homo sapiens); test: PROTAC activity at CRBN E3 ligase/EZH2 in PRC2 complex in human WSUDLCL2 cells assessed as reduction in H3K27me3 level incubated for 72 hrs by Western blot analysis; format: cell-based; conditions: dose 0-10 µM
[6] = target: Histone-lysine N-methyltransferase EZH2 (Homo sapiens, UniProt Q15910); format: cell-based, Sf9
[7] = target: T1, Protein cereblon/Histone-lysine N-methyltransferase EZH2 (Homo sapiens); test: PROTAC activity at CRBN E3 ligase/EZH2 in PRC2 complex in human WSUDLCL2 cells assessed as induction of EZH2 degradation at up to 10 uM incubated for 72 hrs by Western blot analysis; format: cell-based; conditions: dose microM <=10, time 72.0 hrs
[8] = target: T1, Protein cereblon/Histone-lysine N-methyltransferase EZH2 (Homo sapiens); test: PROTAC activity at CRBN E3 ligase/EZH2 in PRC2 complex in human WSUDLCL2 cells assessed as reduction in H3K27me3 level at up to 10 uM incubated for 72 hrs by Western blot analysis; format: cell-based; conditions: dose microM <=10, time 72.0 hrs
NCI-H1299 [9] = test: Downregulation of CENPK mRNA expression in human NCI-H1299 cells at 10 uM incubated for 48 hrs by qRT-PCR analysis; format: functional, cell-based
Summary of the method: (§1)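 Cells treated 48 h. Total RNA extracted with Trizol, reverse-transcribed, and SYBR RT-qPCR run: 95 °C 30 s, then 40 cycles of 95 °C 6 s and 60 °C 20 s. mRNA normalized to the DMSO-treated group. Mean SD of three independent experiments, t-test versus DMSO.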

WSUDLCL2 = test: Antiproliferative activity against human WSUDLCL2 cells harboring EZH2-Y641F mutant assessed as inhibition of cell growth at 10 uM incubated for 9 days by optical microscopic analysis; format: functional, cell-based; conditions: time 9.0 day
Summary of the method: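 WSU-DLCL-2 cells seeded at 5 × 10³ per well, incubated 24 h, then exposed to 10 μM compound for 9 days with medium refreshed. Cells photographed and counted on days 1, 3, 5, 7 and 9. Mean SD of three independent experiments, t-test versus DMSO.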

A549 [10] = test: Downregulation of […] mRNA expression in human A549 cells at 10 uM incubated for 48 hrs by qRT-PCR analysis; format: functional, cell-based; summary of the method: as §1
A549 [11] = test: Downregulation of ARL6IP mRNA expression in human A549 cells at 10 uM incubated for 48 hrs by qRT-PCR analysis; format: functional, cell-based; summary of the method: as §1
A549 [12] = test: Downregulation of CEP76 mRNA expression in human A549 cells at 10 uM incubated for 48 hrs by qRT-PCR analysis; format: functional, cell-based; summary of the method: as §1
A549 [13] = test: Downregulation of CENPK mRNA expression in human A549 cells at 10 uM incubated for 48 hrs by qRT-PCR analysis; format: functional, cell-based; summary of the method: as §1
A549 [14] = test: Downregulation of CHEK1 mRNA expression in human A549 cells at 10 uM incubated for 48 hrs by qRT-PCR analysis; format: functional, cell-based; summary of the method: as §1
A549 [15] = test: Downregulation of TACC3 mRNA expression in human A549 cells at 10 uM incubated for 48 hrs by qRT-PCR analysis; format: functional, cell-based; summary of the method: as §1
NCI-H1299 [16] = test: Downregulation of […] mRNA expression in human NCI-H1299 cells at 10 uM incubated for 48 hrs by qRT-PCR analysis; format: functional, cell-based; summary of the method: as §1
NCI-H1299 [17] = test: Downregulation of ARL6IP mRNA expression in human NCI-H1299 cells at 10 uM incubated for 48 hrs by qRT-PCR analysis; format: functional, cell-based; summary of the method: as §1
NCI-H1299 [18] = test: Downregulation of CEP76 mRNA expression in human NCI-H1299 cells at 10 uM incubated for 48 hrs by qRT-PCR analysis; format: functional, cell-based; summary of the method: as §1
NCI-H1299 [19] = test: Downregulation of CHEK1 mRNA expression in human NCI-H1299 cells at 10 uM incubated for 48 hrs by qRT-PCR analysis; format: functional, cell-based; summary of the method: as §1
NCI-H1299 [20] = test: Downregulation of TACC3 mRNA expression in human NCI-H1299 cells at 10 uM incubated for 48 hrs by qRT-PCR analysis; format: functional, cell-based; summary of the method: as §1
MDA-MB-468 [21] = test: Downregulation of […] mRNA expression in human MDA-MB-468 cells at 10 uM incubated for 48 hrs by qRT-PCR analysis; format: functional, cell-based; summary of the method: as §1
MDA-MB-468 [22] = test: Downregulation of ARL6IP mRNA expression in human MDA-MB-468 cells at 10 uM incubated for 48 hrs by qRT-PCR analysis; format: functional, cell-based; summary of the method: as §1
MDA-MB-468 [23] = test: Downregulation of CEP76 mRNA expression in human MDA-MB-468 cells at 10 uM incubated for 48 hrs by qRT-PCR analysis; format: functional, cell-based; summary of the method: as §1
MDA-MB-468 [24] = test: Downregulation of CHEK1 mRNA expression in human MDA-MB-468 cells at 10 uM incubated for 48 hrs by qRT-PCR analysis; format: functional, cell-based; summary of the method: as §1
MDA-MB-468 [25] = test: Downregulation of TACC3 mRNA expression in human MDA-MB-468 cells at 10 uM incubated for 48 hrs by qRT-PCR analysis; format: functional, cell-based; summary of the method: as §1
NCI-H1299 [26] = test: Antiproliferative activity against human NCI-H1299 cells harboring SWI/SNF mutant assessed as inhibition of cell growth at 10 uM treated for 9 days by optical microscopic analysis; format: functional, cell-based; conditions: time 9.0 day
Summary of the method: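 Cells seeded at 5 × 10³ per well, grown 24 h, then exposed to compound at 10 μM for 9 days with medium refreshed. Cells were photographed and counted on days 1, 3, 5, 7 and 9. For lines 1-2, EZH2-targeting or control shRNA was induced in the cells. Mean SD of three independent experiments; t-test against control.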

MDA-MB-468 [27] = test: Downregulation of CENPK mRNA expression in human MDA-MB-468 cells at 10 uM incubated for 48 hrs by qRT-PCR analysis; format: functional, cell-based; summary of the method: as §1

T1 sequence (Q15910 whole entry, looked up): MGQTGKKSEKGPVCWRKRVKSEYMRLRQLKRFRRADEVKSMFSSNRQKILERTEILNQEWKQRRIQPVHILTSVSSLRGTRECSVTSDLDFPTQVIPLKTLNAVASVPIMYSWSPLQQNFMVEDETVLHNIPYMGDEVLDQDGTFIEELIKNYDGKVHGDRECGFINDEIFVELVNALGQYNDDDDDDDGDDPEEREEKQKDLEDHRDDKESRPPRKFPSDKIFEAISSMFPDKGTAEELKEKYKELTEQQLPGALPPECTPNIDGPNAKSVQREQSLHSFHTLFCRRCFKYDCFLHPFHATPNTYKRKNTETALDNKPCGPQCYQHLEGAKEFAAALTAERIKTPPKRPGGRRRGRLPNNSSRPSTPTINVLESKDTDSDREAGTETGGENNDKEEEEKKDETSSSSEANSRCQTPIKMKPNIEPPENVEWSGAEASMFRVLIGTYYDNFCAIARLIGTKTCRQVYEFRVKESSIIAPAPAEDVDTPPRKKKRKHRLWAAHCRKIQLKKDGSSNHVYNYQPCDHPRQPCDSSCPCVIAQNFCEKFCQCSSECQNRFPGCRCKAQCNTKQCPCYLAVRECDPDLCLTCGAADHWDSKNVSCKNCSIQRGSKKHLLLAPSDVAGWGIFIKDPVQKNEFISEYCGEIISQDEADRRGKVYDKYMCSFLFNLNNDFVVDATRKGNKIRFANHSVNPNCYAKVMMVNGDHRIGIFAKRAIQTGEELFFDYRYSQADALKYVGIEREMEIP
T1 sequence (Q96SW2 whole entry, looked up): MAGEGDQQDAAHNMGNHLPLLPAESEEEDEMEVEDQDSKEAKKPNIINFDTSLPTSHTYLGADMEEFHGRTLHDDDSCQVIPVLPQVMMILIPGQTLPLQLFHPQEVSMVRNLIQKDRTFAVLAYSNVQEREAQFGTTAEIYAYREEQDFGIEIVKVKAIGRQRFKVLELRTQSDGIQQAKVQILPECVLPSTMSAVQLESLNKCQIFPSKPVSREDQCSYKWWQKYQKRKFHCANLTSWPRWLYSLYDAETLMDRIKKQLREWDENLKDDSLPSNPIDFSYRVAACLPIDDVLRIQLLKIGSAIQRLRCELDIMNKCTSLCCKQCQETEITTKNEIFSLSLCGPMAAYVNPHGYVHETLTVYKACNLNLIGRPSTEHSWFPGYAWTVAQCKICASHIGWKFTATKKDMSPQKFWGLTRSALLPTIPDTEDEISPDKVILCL
Chain of Histone-lysine N-methyltransferase EZH2 (Q15910 whole entry): as the sequence (Q15910 whole entry, looked up) above

- Activity [1]: Active
- Activity [2]: Active
- Activity [3]: Active
- Activity [4]: Dose-Dependent Effect
- Activity [5]: Dose-Dependent Effect
- IC50 [6]: 61 nM
SMILES: CC[C@H](C)n1cc(C)c2c(C(=O)NCc3c(C)cc(C)[nH]c3=O)cc(-c3ccc(N4CCN(CCCCCCCCCCCCOc5cccc6c5C(=O)N(C5CCC(=O)NC5=O)C6=O)CC4)nc3)cc21 (stereo not given in full)

- Activity [7]: inactive
- Activity [2]: inactive
- Activity [3]: inactive
- Activity [8]: Active
SMILES: CC[C@H](C)n1cc(C)c2c(C(=O)NCc3c(C)cc(C)[nH]c3=O)cc(-c3ccc(N4CCNCC4)nc3)cc21
- Activity (NCI-H1299 [9]): inactive
- Activity (WSUDLCL2): Active
- Activity (A549 [10]): inactive
- Activity (A549 [11]): inactive
- Activity (A549 [12]): inactive
- Activity (A549 [13]): inactive
- Activity (A549 [14]): inactive
- Activity (A549 [15]): inactive
- Activity (NCI-H1299 [16]): inactive
- Activity (NCI-H1299 [17]): inactive
- Activity (NCI-H1299 [18]): inactive
- Activity (NCI-H1299 [19]): inactive
- Activity (NCI-H1299 [20]): inactive
- Activity (MDA-MB-468 [21]): inactive
- Activity (MDA-MB-468 [22]): inactive
- Activity (MDA-MB-468 [23]): inactive
- Activity (MDA-MB-468 [24]): inactive
- Activity (MDA-MB-468 [25]): inactive
- Activity (NCI-H1299 [26]): inactive
- Activity (MDA-MB-468 [27]): inactive
